Measured values pooled from the literature.
Lines come from different studies, so protocols differ.

COc1ccc(NC(=O)N2CCCCN3[C@H](CN(C)C)[C@H](c4ccc(C#Cc5ccccc5)cc4)[C@@H]3C2)cc1 — CC50 (THP-1; cell growth or viability, ATP luminescence; 72 h): 2.87 µM
Cc1[nH]c(C)c(S(=O)(=O)Nc2ccc(S(=O)(=O)F)c(Cl)c2)c1C(=O)N1CCC(F)(F)C1 — microsomal CLint (metabolic stability; human, liver microsomes): 31.7 µL/min/mg
CC1(CC(F)(F)F)NC(=O)N(c2ccc(F)c(C(F)(F)F)c2)C1=O (centres unmarked) — microsomal CLint (metabolic stability; human, liver microsomes): < 7 µL/min/mg
CC(C)Cc1cn([C@H]2[C@H]([C@H](O)[C@H](O)CO)OC(C(=O)O)=C[C@@H]2O)nn1 — logD (shake flask; aqueous buffer; 2 h, pH 7.4): -0.54
CC(C)CC(=O)OC[C@H]1O[C@@](C#N)(c2ccc3c(N)ncnn23)[C@H](O)[C@@H]1O — CC50 (HEp-2; cell growth or viability, CCK-8; 5 days): > 100 µM
O=C1NC2(CCC2)C(=O)N1c1ccc(F)c(C(F)(F)F)c1 — microsomal CLint (metabolic stability; human, liver microsomes): 11 µL/min/mg
Cc1[nH]c(C)c(S(=O)(=O)Nc2ccc(S(F)(F)(F)(F)F)c(Cl)c2)c1C(=O)N1CCC(F)(F)C1 — microsomal CLint (metabolic stability; rat, liver microsomes): 20.5 µL/min/mg
CC(C)(C)[C@H](NC(=O)C(F)(F)F)C(=O)N1C[C@H]2[C@@H]([C@H]1C(=O)N[C@H](C#N)C[C@@H]1CCNC1=O)C2(C)C — CC50 (Calu-3; cell growth or viability): > 100 µM
CC/C(=C(\c1ccccc1)c1ccc(OCCN(C)C)cc1)c1ccccc1 — IC50 (MCF7; cell growth or viability, resazurin; 72 h): 18.2 µM
N#C[C@@]1(n2ccc(N)nc2=O)O[C@H](CO)[C@@H](O)[C@H]1O — CC50 (Calu-3; cell growth or viability): > 100 µM
CC(C)CCC(=O)N[C@H]1[C@H]([C@H](O)[C@H](O)CO)OC(C(=O)O)=C[C@@H]1O — logD (shake flask; aqueous buffer; 2 h, pH 7.4): -0.88
